# ChEMBL document CHEMBL1212766, “Dose escalation study of the safety, tolerability, and pharmacokinetics of nemonoxacin (TG-873870), a novel potent broad-spectrum nonfluorinated quinolone, in healthy volunteers” (Antimicrob Agents Chemother, 2010)
# Assays:
# [1] = Renal clearance in healthy human at 50 […], po administered as single dose; type: ADME, organism-based, Kidney; design: route oral; details: in vivo, read-out: CL_renal (converted)
# Outline: (§1)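 Renal clearance (CL_r) came from noncompartmental analysis of plasma drawn through 96 h and urine collected over fixed intervals to 96 h. Subjects were fasted healthy volunteers, six per dose cohort, given one oral dose with 240 ml water. Plasma and urine were assayed by LC-MS/MS after solid-phase extraction, with urine LLOQ 200 ng/ml. Values are means (SD).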
# [2] = Tmax in healthy human at 1500 […], po administered as single dose; type: ADME, organism-based; design: route oral; details: in vivo
# Outline: (§2)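 Tmax was read by visual inspection of individual plasma concentration–time profiles. Plasma was sampled at 0.5-h steps early on and then out to 96 h, and assayed by LC-MS/MS. Subjects were fasted healthy volunteers, six per cohort, given one oral dose with 240 ml water. Values are means (SD).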
# [3] = test system: Homo sapiens; assay: Toxicity in healthy human assessed as occurrence of erythema at 1000 […], po; type: organism-based; design: route oral; details: in vivo
# [4] = Clearance in healthy human assessed as recovery of unchanged drug in urine at 125 […], po administered as single dose; type: ADME, organism-based; design: route oral; details: read-out: Recovered in urine
# Outline: (§3)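 Healthy volunteers, six on drug per cohort, fasted 10 h and given one oral dose with 240 ml water, then fasted 4 h more. Urine was pooled over intervals from 0-2 to 72-96 h and stored at about −70°C. Drug was measured by solid-phase extraction and LC-MS/MS (LLOQ 200 ng/ml), giving the percent of dose recovered unchanged. Values are means (SD).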
# [5] = test system: Streptococcus pneumoniae; assay: Antimicrobial activity against ciprofloxacin-resistant Streptococcus pneumoniae; type: functional
# [6] = test system: Homo sapiens; assay: AUC (0 to infinity) in healthy human at 25 […], po administered as single dose; type: ADME, organism-based, Plasma; design: time infinity, route oral; details: in vivo
# [7] = test system: Streptococcus pneumoniae; assay: Antimicrobial activity against penicillin-sensitive Streptococcus pneumoniae; type: functional
# [8] = Cmax in healthy human at 1500 mg, po administered as single dose; details: in vivo
# [9] = Tmax in healthy human at 500 mg, po administered as single dose; details: in vivo
# [10] = Clearance in healthy human assessed as recovery of unchanged drug in urine at 1000 […], po administered as single dose; type: ADME, organism-based; design: route oral; details: read-out: Recovered in urine; outline: as §3
# [11] = Renal clearance in healthy human at 25 mg, po administered as single dose; details: in vivo, read-out: CL_renal (converted)
# [12] = test system: Homo sapiens; assay: Toxicity in healthy human assessed as occurrence of ear pain at 25 […], po; type: organism-based; design: route oral; details: in vivo
# [13] = Cmax in healthy human at 250 mg, po administered as single dose; details: in vivo
# [14] = test system: Homo sapiens; assay: AUC (0 to infinity) in healthy human at 500 […], po administered as single dose; type: ADME, organism-based, Plasma; design: time infinity, route oral; details: in vivo
# [15] = test system: Homo sapiens; assay: Toxicity in healthy human assessed as occurrence of nausea at 500 […], po; type: organism-based; design: route oral; details: in vivo
# [16] = test system: Homo sapiens; assay: Toxicity in healthy human assessed as occurrence of headache at 25 […], po; type: organism-based; design: route oral; details: in vivo
# [17] = test system: Homo sapiens; assay: AUC (0 to infinity) in healthy human at 1000 mg, po administered as single dose; details: in vivo
# [18] = Clearance in healthy human assessed as recovery of unchanged drug in urine at 500 mg, po administered as single dose; details: read-out: Recovered in urine
# [19] = test system: Homo sapiens; assay: Toxicity in healthy human assessed as occurrence of erythema at 1500 […], po; type: organism-based; design: route oral; details: in vivo
# [20] = Renal clearance in healthy human at 500 mg, po administered as single dose; details: in vivo, read-out: CL_renal (converted)
# [21] = Tmax in healthy human at 1000 mg/kg, po administered as single dose; type: ADME, organism-based; design: route oral; details: in vivo; outline: as §2
# [22] = test system: Homo sapiens; assay: AUC (0 to infinity) in healthy human at 125 […], po administered as single dose; type: ADME, organism-based, Plasma; design: time infinity, route oral; details: in vivo
# [23] = test system: Staphylococcus aureus; assay: Ratio of fCmax to MIC90 for methicillin-sensitive Staphylococcus aureus; type: functional
# Outline: (§4)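 Fasted healthy adults got a single oral 500 mg dose with 240 ml water. Plasma was sampled predose to 96 h and assayed by LC-MS/MS (5–5,000 ng/ml). Cmax was read from individual profiles, and AUC0-∞ came from linear trapezoid plus extrapolation. Free fraction was measured by ultrafiltration (30,000 MWCO) of 0.5 and 6 h plasma. Free exposure was divided by the isolate MIC90.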
# [24] = Renal clearance in healthy human at 1500 […], po administered as single dose; type: ADME, organism-based, Kidney; design: route oral; details: in vivo, read-out: CL_renal (converted); outline: as §1
# [25] = test system: Homo sapiens; assay: Toxicity in healthy human assessed as occurrence of abdominal pain at 125 […], po; type: organism-based, Abdomen; design: route oral; details: in vivo
# Outline: (§5)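 Double-blind, placebo-controlled single ascending oral dose; two placebo and six active subjects per cohort. Adverse events were recorded throughout the dosing period and at follow-up, with confinement to 96 h after dosing. Results are reported as number and percentage of subjects with the event (n/N × 100).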
# [26] = test system: Homo sapiens; assay: Toxicity in healthy human assessed as occurrence of pruritus at 25 […], po; type: organism-based; design: route oral; details: in vivo
# [27] = test system: Streptococcus pneumoniae; assay: Ratio of fAUC to MIC90 for penicillin-intermediate Streptococcus pneumoniae; type: functional; outline: as §4
# [28] = test system: Homo sapiens; assay: Toxicity in healthy human assessed as occurrence of erythema at 25 […], po; type: organism-based; design: route oral; details: in vivo
# [29] = test system: Homo sapiens; assay: Toxicity in healthy human assessed as occurrence of nausea at 1500 […], po; type: organism-based; design: route oral; details: in vivo
# [30] = test system: Homo sapiens; assay: Toxicity in healthy human assessed as occurrence of ear pain at 1000 […], po; type: organism-based; design: route oral; details: in vivo
# [31] = test system: Homo sapiens; assay: Toxicity in healthy human assessed as occurrence of ear pain at 50 […], po; type: organism-based; design: route oral; details: in vivo
# [32] = test system: Homo sapiens; assay: Clearance in healthy human at 1000 mg, po administered as single dose; details: in vivo
# [33] = test system: Homo sapiens; assay: Toxicity in healthy human assessed as occurrence of nausea at 250 […], po; type: organism-based; design: route oral; details: in vivo
# [34] = test system: Homo sapiens; assay: Toxicity in healthy human assessed as occurrence of abdominal pain at 50 […], po; type: organism-based, Abdomen; design: route oral; details: in vivo; outline: as §5
# [35] = test system: Streptococcus pneumoniae; assay: Ratio of fAUC to MIC90 for Streptococcus pneumoniae; type: functional; outline: as §4
# [36] = test system: Homo sapiens; assay: Toxicity in healthy human assessed as occurrence of contact dermatitis at 500 […], po; type: organism-based; design: route oral; details: in vivo
# [37] = test system: Streptococcus pneumoniae; assay: Antimicrobial activity against penicillin-resistant Streptococcus pneumoniae; type: functional
# [38] = test system: Streptococcus pneumoniae; assay: Antimicrobial activity against penicillin-intermediate Streptococcus pneumoniae; type: functional
# [39] = Terminal phase elimination half-life in healthy human at 250 […], po administered single dose; type: ADME, organism-based; design: route oral; details: in vivo
# Outline: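 After one fasted oral dose (six healthy subjects per cohort), plasma was sampled from 0.5 to 96 h and assayed by LC-MS/MS (LLOQ 5 ng/ml). λz came from least-squares regression on at least the last three log-concentration points, and t1/2 = 0.693/λz. Values are means (SD).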
# [40] = Cmax in healthy human at 1000 mg, po administered as single dose; details: in vivo
compound,measurement,setting,value
COc1c(N2C[C@@H](C)C[C@H](N)C2)ccc2c(=O)c(C(=O)O)cn(C3CC3)c12 [NEMONOXACIN],CL renal,[1],2 mL/min/kg
same,Tmax,[2],2.67 h
same,Activity,[3],17%
same,dose excreted,[4],38.3%
same,MIC90,[5],0.12 µg/mL
same,AUC,[6],1190 ng·h/mL
same,MIC90,[7],0.015 µg/mL
same,Cmax,[8],12100 ng/mL
same,Tmax,[9],2 h
same,dose excreted,[10],36.5%
same,CL renal,[11],3 mL/min/kg
same,Activity,[12],0%
same,Cmax,[13],2400 ng/mL
same,AUC,[14],32360 ng·h/mL
same,Activity,[15],0%
same,Activity,[16],0%
same,AUC,[17],63310 ng·h/mL
same,dose excreted,[18],34.1%
same,Activity,[19],50%
same,CL renal,[20],1.13 mL/min/kg
same,Tmax,[21],1.67 h
same,AUC,[22],7670 ng·h/mL
same,Ratio,[23],24
same,CL renal,[24],1.15 mL/min/kg
same,Activity,[25],0%
same,Activity,[26],0%
same,Ratio,[27],1812
same,Activity,[28],0%
same,Activity,[29],17%
same,Activity,[30],0%
same,Activity,[31],0%
same,CL,[32],3.67 mL/min/kg
same,Activity,[33],0%
same,Activity,[34],0%
same,Ratio,[35],1812
same,Activity,[36],0%
same,MIC90,[37],0.03 µg/mL
same,MIC90,[38],0.015 µg/mL
same,half-life,[39],10.9 h
same,Cmax,[40],7220 ng/mL
